According to PMC4073659 (Journal of Natural Products, 2014):

Legend:
[1] = test system: delta toxin production (strain AH2759); assay: Quorum sensing inhibition observed by delta toxin immunoblot; format: cell-based, Staphylococcus aureus (MRSA); conditions: strain AH2759 in TSB; compounds 0.3–400 μM, AIP-2 2–500 nM; spent media
Summary of the method: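 Spent media from the agr P3lux reporter cultures: TSB with 10 μg/mL chloramphenicol, 1:500 inoculum, 1% DMSO final, 37 °C with shaking at 250 rpm. Wells were pooled and 0.22 μm filtered, then run on 15% SDS-PAGE and transferred to PVDF (90 min, 160 mA). Blots were blocked overnight at 4 °C in milk/BSA TBST, then probed 1 h at rt with rabbit anti-delta toxin (1:2000) and HRP anti-rabbit (1:10 000).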

[2] = test system: agr quorum-sensing system (agr P3lux reporter strain AH2759); assay: agr P3lux reporter strain assay for quorum sensing inhibition; format: cell-based, Staphylococcus aureus (CA-MRSA strain LAC, USA300); conditions: Staphylococcus aureus, read-out: agr P3lux IC50, reporter strain AH2759; cell-density-normalized luminescence; ± standard error from four-parameter logistic fit

| SMILES | suppression of delta toxin production (immunoblot) [1] | IC50 [2] |
| --- | --- | --- |
| O=C(O)c1cc(O)c2c(c1)C(=O)c1cc(O)c(O)c(O)c1C2=O [compound 1] | dose-dependent suppression |  |
| C[C@H](O)Cc1cc(O)c2c(c1)C(=O)c1cc(O)cc(O)c1C2=O [compound 6, (+)-2′S-isorhodoptilometrin] |  | < 10 µM |
| CC(=O)C(O)c1cc(O)c2c(c1)C(=O)c1cc(O)cc(O)c1C2=O (centres unmarked) [compound 4] | dose-dependent suppression |  |
| O=C1c2cc(O)cc(O)c2C(=O)c2c(O)cc(CO)cc21 [compound 3, ω-hydroxyemodin] | dose-dependent suppression | < 10 µM |
